ChEMBL document CHEMBL1833913, “Structure-activity relationship study of pyridazine derivatives as glutamate transporter EAAT2 activators” (Bioorg Med Chem Lett, 2011)
Active and inactive are the calls of the source. The calls are words filed in the database; no cut-off is given here.

Assays:
[1] = system: Astrocyte; experiment: Increase of EAAT2 expression in mouse primary astrocytes at 10 uM after 4 hrs by Western blot analysis relative to control; type: functional
Outline: (§1)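 PA-EAAT2 cells (primary astrocyte line stably expressing EAAT2 mRNA) were incubated with compound at 10 μM for 4 h or 24 h. Cells were then harvested and EAAT2 protein measured by Western blot. Results are given as fold increase over DMSO control.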

[2] = system: Astrocyte; experiment: Increase of EAAT2 expression in mouse primary astrocytes at 10 uM after 24 hrs by Western blot analysis relative to control; type: functional; outline: as §1
[3] = system: Astrocyte; experiment: Increase of EAAT2 expression in mouse primary astrocytes at 1 uM after 24 hrs by Western blot analysis relative to GAPDH protein expression; type: functional
Outline: (§2)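 PA-EAAT2 cells (primary astrocyte line stably expressing EAAT2 mRNA) were exposed for 24 h to a 6-point series (0.1, 0.3, 1.0, 5.0, 10.0, 30.0 μM). EAAT2 protein was measured by Western blot and normalised separately to β-actin or GAPDH. Fold increase and EC50 were derived from the dose-response. Values are means of four separate experiments.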

[4] = system: Astrocyte; experiment: Increase of EAAT2 expression in mouse primary astrocytes at 1 uM after 24 hrs by Western blot analysis relative to beta-actin protein expression; type: functional; outline: as §2
[5] = system: Astrocyte; experiment: Increase of EAAT2 expression in mouse primary astrocytes after 24 hrs by Western blot analysis relative to GAPDH protein expression; type: functional, cell-based; outline: as §2
[6] = system: Astrocyte; experiment: Increase of EAAT2 expression in mouse primary astrocytes at 10 uM after 24 hrs by Western blot analysis relative to GAPDH protein expression; type: functional; outline: as §2
[7] = system: Astrocyte; experiment: Increase of EAAT2 expression in mouse primary astrocytes after 24 hrs by Western blot analysis relative to beta-actin protein expression; type: functional, cell-based; outline: as §2
[8] = system: Astrocyte; experiment: Increase of EAAT2 expression in mouse primary astrocytes at 10 uM after 24 hrs by Western blot analysis relative to beta-actin protein expression; type: functional; outline: as §2
[9] = system: Astrocyte; experiment: Increase of EAAT2 expression in mouse primary astrocytes at <5 uM after 24 hrs by Western blot analysis relative to control; type: functional

EC50 [5]	EC50 [7]	SMILES	fold change (FC) [1]	fold change (FC) [2]	fold change (FC) [3]	fold change (FC) [4]	fold change (FC) [6]	fold change (FC) [8]	fold change (FC) [9]
		CCSc1ccc(-c2ccccn2)nn1	1.6	1.9					
		Cc1ccc(COc2ccc(-c3ccccn3)nn2)c(C)c1	inactive	2					
0.5 µM	0.5 µM	Clc1cccc(Cl)c1CSc1ccc(-c2ccccn2)nn1	1.5	3.9	3.5	3	3.5	3.9	
		Cc1ccccc1COc1ccc(-c2ccccn2)nn1	2	2.5					
		Cc1ccc(Sc2ccc(-c3ccccn3)nn2)c(C)c1	1.2	2.2					
		Clc1cccc(CSc2ccc(-c3ccccn3)nn2)c1Cl	inactive	2.4					
		Cc1ccccc1COc1ccc(-c2ccccn2)nc1	1.5	inactive					
0.5 µM	1.7 µM	Clc1cccc(CSc2ccc(-c3ccccn3)nn2)c1	2.1	4.1	4.2	4	3.8	4.1	
		Fc1cccc(Cl)c1COc1ccc(-c2ccccn2)nn1	1.1	2.9					
		Cc1ccc(CSc2ccc(-c3ccccn3)nn2)cc1	2.1	2.6					
		Fc1cccc(F)c1CSc1ccc(-c2ccccn2)nn1	2.1	2.2					
		Fc1cccc(Cl)c1CSc1ccc(-c2cccnc2)nn1	inactive	2.3					
		Cc1ccccc1CSc1ccc(-c2cccnc2)nn1	1.5	inactive					
2.1 µM	2.4 µM	Cc1cc(C)c(CSc2ccc(-c3ccccn3)nn2)c(C)c1	1.7	4.7	1.6	1.5	4.8	4.7	
		Cc1ccccc1CCSc1ccc(-c2ccccn2)nn1	1.2	2.8					
3.3 µM	3.3 µM	Fc1cccc(Cl)c1CCSc1ccc(-c2ccccn2)nn1	1.9	6.7	1.2	1.2	5.3	6.7	>6
		c1ccc(CSc2ccc(-c3ccccn3)cc2)cc1	1.2	1.1					
		O=S(=O)(Cc1c(F)cccc1Cl)c1ccc(-c2ccccn2)nn1	1.4	2.8					
		Fc1cccc(Cl)c1CCOc1ccc(-c2ccccn2)nn1	2.2	3.1					
1.8 µM	2.7 µM	Cc1ccc(CSc2ccc(-c3ccccn3)nn2)c(C)c1	1.9	6.4	2.2	2	6	6.4	>6
		Fc1ccc(Sc2ccc(-c3ccccn3)nn2)c(Cl)c1	1.3	2.5					
		CC(Oc1ccc(-c2ccccn2)nn1)c1c(F)cccc1Cl (stereo not drawn)	1.6	3					
2.6 µM	2.6 µM	Fc1ccc(CSc2ccc(-c3ccccn3)nn2)c(F)c1	2.4	3.8	1	1	3.7	3.8	
		Sc1ccc(-c2ccccn2)nn1	inactive	2					
		Cc1cccc(CSc2ccc(-c3ccccn3)nn2)c1	2	2.8					
		Clc1ccccc1CSc1ccc(-c2ccncc2)nn1	1.5	1.7					
		Cc1cccc(C)c1COc1ccc(-c2ccccn2)nn1	2.1	3.2					

EC50 [5]	EC50 [7]	SMILES	fold change (FC) [1]	fold change (FC) [2]	fold change (FC) [3]	fold change (FC) [4]	fold change (FC) [6]	fold change (FC) [8]	fold change (FC) [9]
		Cc1ccccc1CNC(=O)c1ccc(-c2ccccn2)nn1	inactive	1.4					
		Fc1ccc(CSc2ccc(-c3ccccn3)nn2)c(Cl)c1	1.6	1.7					
		Cc1ccccc1CSc1ccc(-c2ccccn2)cn1	1.3	inactive					
2.4 µM	2.6 µM	Cc1cccc(C)c1CSc1ccc(-c2ccccn2)nn1	inactive	6.5	2	2	6.4	6.5	>6
1.7 µM	1.9 µM	c1ccc(-c2ccc(SC3CCCc4ccccc43)nn2)nc1 (stereo not drawn)	inactive	5.3	2.8	2.4	4.5	5.3	
1.8 µM	2.6 µM	Cc1ccccc1CSc1ccc(-c2ccccn2)nn1	1.7	3.5	1	1	3.1	3.5	
		Clc1ccccc1CSc1ccc(-c2cccnc2)nn1	1.2	1.2					
		Cc1ccccc1CS(=O)(=O)c1ccc(-c2ccccn2)nn1	2.3	1.1					
		Fc1ccccc1CSc1ccc(-c2ccccn2)nn1	2.2	3.1					
		O=S(=O)(Cc1ccccc1Cl)c1ccc(-c2ccccn2)nn1	1.6	inactive					
		Fc1cccc(Cl)c1CSc1ccc(-c2ccncc2)nn1	inactive	1.9					
		Cc1ccc(-c2ccc(SCc3c(F)cccc3Cl)nn2)cc1	1.2	2.3					
2.4 µM	3.9 µM	CC(Sc1ccc(-c2ccccn2)nn1)c1c(F)cccc1Cl (stereo not drawn)	1.7	5.5	1.8	1.5	5.2	5.5	
		Fc1cc(F)c(CSc2ccc(-c3ccccn3)nn2)c(F)c1	1.6	2.4					
		Fc1ccc(COc2ccc(-c3ccccn3)nn2)c(F)c1	inactive	2.3					
		c1ccc(CSc2ccc(-c3ccccn3)nn2)cc1	1.3	3					
		Clc1ccc(CSc2ccc(-c3ccccn3)nn2)c(Cl)c1	1.8	inactive					
		Cc1ccc(CSc2ccc(-c3ccncc3)nn2)cc1	1.3	2.4					
		Fc1ccc(CSc2ccc(-c3ccccn3)nn2)cc1	2.5	2.6					
3.2 µM	3.3 µM	Clc1ccccc1CSc1ccc(-c2ccccn2)nn1	2.1	4	1.6	1.1	4.5	4	
		CCCNC(=O)c1ccc(-c2ccccn2)nn1	inactive	1.2					
		Clc1ccc(Cl)c(CSc2ccc(-c3ccccn3)nn2)c1	1.4	2.5					
		Fc1cccc(Cl)c1CSc1ccc(-c2ccccn2)nn1	inactive	2					
		Cc1ccccc1CSc1ccc(-c2ccccc2)nn1	1.1	2					
5.1 µM	4.7 µM	Clc1ccccc1CCSc1ccc(-c2ccccn2)nn1	1.7	4.8	1	1	4.5	4.8	
		Cc1ccccc1CNc1ccc(-c2ccccn2)nn1	1.7	2.6					
		Oc1ccc(-c2ccccn2)nn1	1.5	1.6					
